Reference: ChEMBL document CHEMBL3779798, “Novel seleno- and thio-urea derivatives with potent in vitro activities against several cancer cell lines” (Eur J Med Chem, 2016)

Assays:
Format in all cases: functional, cell-based
[1] = Anticancer activity against human DU145 cells assessed as inhibition of cell growth after 72 hrs by MTT assay; settings: DU-145, 72 h
Summary of the method: (§1)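 MTT assay at 3,000 cells/well. Cells treated with DMSO or seven concentrations from 0.5 to 50 µM for 24, 48 or 72 h. MTT added 3 h before the end point; formazan dissolved in DMSO and read at 570 and 630 nm. IC50 is the concentration giving 50% growth inhibition. Media: PANC-1, BxPC3 and 1205Lu in DMEM; DU145 and A549 in RPMI 1640; HT29, HCT116 and RKO in McCoy's 5A, all with 10% FBS and pen/strep, at 37 °C and 5% CO2.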

[2] = Anticancer activity against human BxPC3 cells assessed as inhibition of cell growth after 48 hrs by MTT assay; settings: BXPC-3, 48 h; summary of the method: as §1
[3] = Anticancer activity against human PANC1 cells assessed as inhibition of cell growth after 72 hrs by MTT assay; settings: PANC-1, 72 h; summary of the method: as §1
[4] = Anticancer activity against human DU145 cells assessed as inhibition of cell growth after 24 hrs by MTT assay; settings: DU-145, 24 h; summary of the method: as §1
[5] = Anticancer activity against human BxPC3 cells assessed as inhibition of cell growth after 72 hrs by MTT assay; settings: BXPC-3, 72 h; summary of the method: as §1
[6] = Anticancer activity against human DU145 cells assessed as inhibition of cell growth after 48 hrs by MTT assay; settings: DU-145, 48 h; summary of the method: as §1
[7] = test system: A549; test: Anticancer activity against human A549 cells assessed as inhibition of cell growth after 48 hrs by MTT assay; settings: A549, 48 h; summary of the method: as §1
[8] = test system: A549; test: Anticancer activity against human A549 cells assessed as inhibition of cell growth after 24 hrs by MTT assay; settings: A549, 24 h; summary of the method: as §1
[9] = Anticancer activity against human 1205 Lu cells assessed as inhibition of cell growth after 72 hrs by MTT assay; summary of the method: as §1
[10] = Anticancer activity against human BxPC3 cells assessed as inhibition of cell growth after 24 hrs by MTT assay; settings: BXPC-3, 24 h; summary of the method: as §1
[11] = Anticancer activity against human HCT116 cells assessed as inhibition of cell growth after 24 hrs by MTT assay; settings: HCT-116, 24 h; summary of the method: as §1
[12] = test system: A549; test: Anticancer activity against human A549 cells assessed as inhibition of cell growth after 72 hrs by MTT assay; settings: A549, 72 h; summary of the method: as §1
[13] = Anticancer activity against human PANC1 cells assessed as inhibition of cell growth after 24 hrs by MTT assay; settings: PANC-1, 24 h; summary of the method: as §1
[14] = Anticancer activity against human HCT116 cells assessed as inhibition of cell growth after 48 hrs by MTT assay; settings: HCT-116, 48 h; summary of the method: as §1
[15] = Anticancer activity against human 1205 Lu cells assessed as inhibition of cell growth after 24 hrs by MTT assay; summary of the method: as §1
[16] = Anticancer activity against human HCT116 cells assessed as inhibition of cell growth after 72 hrs by MTT assay; settings: HCT-116, 72 h; summary of the method: as §1
[17] = Anticancer activity against human 1205 Lu cells assessed as inhibition of cell growth after 48 hrs by MTT assay; summary of the method: as §1
[18] = Anticancer activity against human PANC1 cells assessed as inhibition of cell growth after 48 hrs by MTT assay; settings: PANC-1, 48 h; summary of the method: as §1

## N=C(N)SCN1C(=O)c2ccccc2C1=O
[1]
  IC50: > 50 µM
[2]
  IC50: > 50 µM
[3]
  IC50: > 50 µM
[4]
  IC50: > 50 µM
[5]
  IC50: > 50 µM
[6]
  IC50: > 50 µM
[7]
  IC50: > 50 µM
[8]
  IC50: > 50 µM
[9]
  IC50: > 50 µM
[10]
  IC50: > 50 µM
[11]
  IC50: > 50 µM
[12]
  IC50: > 50 µM
[13]
  IC50: > 50 µM
[14]
  IC50: > 50 µM
[15]
  IC50: > 50 µM
[16]
  IC50: > 50 µM
[17]
  IC50: > 50 µM
[18]
  IC50: > 50 µM

## COc1cc2oc(=O)cc(CSC(=N)N)c2cc1OC
[1]
  IC50: > 50 µM
[2]
  IC50: > 50 µM
[3]
  IC50: > 50 µM
[4]
  IC50: > 50 µM
[5]
  IC50: > 50 µM
[6]
  IC50: > 50 µM
[7]
  IC50: > 50 µM
[8]
  IC50: > 50 µM
[9]
  IC50: 37.4 µM
[10]
  IC50: > 50 µM
[11]
  IC50: > 50 µM
[12]
  IC50: > 50 µM
[13]
  IC50: > 50 µM
[14]
  IC50: > 50 µM
[15]
  IC50: > 50 µM
[16]
  IC50: > 50 µM
[17]
  IC50: > 50 µM
[18]
  IC50: > 50 µM

## N=C(N)SCc1ccc2ccccc2n1
[1]
  IC50: 31.6 µM
[2]
  IC50: 37.3 µM
[3]
  IC50: > 50 µM
[4]
  IC50: > 50 µM
[5]
  IC50: 25.7 µM
[6]
  IC50: > 50 µM
[7]
  IC50: > 50 µM
[8]
  IC50: > 50 µM
[9]
  IC50: 39.2 µM
[10]
  IC50: > 50 µM
[11]
  IC50: > 50 µM
[12]
  IC50: > 50 µM
[13]
  IC50: > 50 µM
[14]
  IC50: 28.5 µM
[15]
  IC50: > 50 µM
[16]
  IC50: 22.9 µM
[17]
  IC50: > 50 µM
[18]
  IC50: > 50 µM

## N=C(N)SCc1nc2ccccc2nc1CSC(=N)N
[1]
  IC50: > 50 µM
[2]
  IC50: > 50 µM
[3]
  IC50: > 50 µM
[4]
  IC50: > 50 µM
[5]
  IC50: > 50 µM
[6]
  IC50: > 50 µM
[7]
  IC50: > 50 µM
[8]
  IC50: > 50 µM
[9]
  IC50: > 50 µM
[10]
  IC50: > 50 µM
[11]
  IC50: > 50 µM
[12]
  IC50: > 50 µM
[13]
  IC50: > 50 µM
[14]
  IC50: > 50 µM
[15]
  IC50: > 50 µM
[16]
  IC50: > 50 µM
[17]
  IC50: > 50 µM
[18]
  IC50: > 50 µM

## N=C(N)[Se]Cc1ccc([N+](=O)[O-])o1
[1]
  IC50: 15.6 µM
[2]
  IC50: 39.4 µM
[3]
  IC50: 13.6 µM
[4]
  IC50: > 50 µM
[5]
  IC50: 15.6 µM
[6]
  IC50: > 50 µM
[7]
  IC50: 10.2 µM
[8]
  IC50: 22.9 µM
[9]
  IC50: 13 µM
[10]
  IC50: 42.9 µM
[11]
  IC50: 14.6 µM
[12]
  IC50: 9 µM
[13]
  IC50: > 50 µM
[14]
  IC50: 3.7 µM
[15]
  IC50: 19.1 µM
[16]
  IC50: 3.8 µM
[17]
  IC50: 15.7 µM
[18]
  IC50: 15.6 µM

## N=C(N)[Se]Cc1ccc2c(c1)C(=O)c1ccccc1C2=O
[1]
  IC50: 8.2 µM
[2]
  IC50: > 50 µM
[3]
  IC50: 31.4 µM
[4]
  IC50: 21.4 µM
[5]
  IC50: > 50 µM
[6]
  IC50: 6.2 µM
[7]
  IC50: 2.2 µM
[8]
  IC50: 8.9 µM
[9]
  IC50: 11.3 µM
[10]
  IC50: > 50 µM
[11]
  IC50: > 50 µM
[12]
  IC50: 1.9 µM
[13]
  IC50: > 50 µM
[14]
  IC50: 12.6 µM
[15]
  IC50: 17.4 µM
[16]
  IC50: 5.9 µM
[17]
  IC50: 14.5 µM
[18]
  IC50: > 50 µM

## N=C(N)[Se]CN1C(=O)c2ccccc2C1=O
[1]
  IC50: 6.9 µM
[2]
  IC50: 19.1 µM
[3]
  IC50: 12.6 µM
[4]
  IC50: 18.8 µM
[5]
  IC50: 18.8 µM
[6]
  IC50: 14 µM
[7]
  IC50: 7.8 µM
[8]
  IC50: 11.2 µM
[9]
  IC50: 9.3 µM
[10]
  IC50: 19.8 µM
[11]
  IC50: 29.2 µM
[12]
  IC50: 5.5 µM
[13]
  IC50: 23.5 µM
[14]
  IC50: 17.9 µM
[15]
  IC50: 19 µM
[16]
  IC50: 15.6 µM
[17]
  IC50: 13.2 µM
[18]
  IC50: 15.3 µM
